# Reference: the RNAGym collection of RNA variant scans (doi:10.1126/science.aae0568)
# Variants at the floor of the assay were thinned out.
# B1: tRNA (parent)
# chain: GUUCCGUUGGCGUAAUGGUAACGCGUCUCCCUCCUAAGGAGAAGACUGCGGGUUCGAGUCCCGUACGGAACG
# Variants of: B1
# Assay: yeast fitness relative to wild type (ratio to wild type); higher = fitter; tRNA-Arg(CCU), competitive growth, 37 C, YPD
# How it was run: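 Changes in genotype frequencies gave Darwinian fitness relative to wild type. Frequencies were read by 100-nucleotide paired-end sequencing of gene amplicons before and after pooled Saccharomyces cerevisiae strains, carrying tRNA-Arg(CCU) gene variants at the native locus, were competed in YPD at 37°C for 24 hours in six replicates. A genotype was kept only with ≥ 100 starting reads, and estimates < 0.5 were set to 0.5.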
row,Variant,yeast fitness
1,C11G G23C A36G A37G,0.774
2,U26G A36U,0.714
3,C5U C11U C29A A40C A45C C61G,0.612
4,U8C G12A C31G A40C A45C G48C,≤ 0.5
5,C22G C61U,0.841
6,C11A G23C A42U,≤ 0.5
7,G18C A20G C29A C49U A69U,≤ 0.5
8,A15U G56A C61G C66U,≤ 0.5
9,C5U C22G C24G C31U,0.552
10,G10C A42U C61U C62U,≤ 0.5
11,G6C C24U G38C A40G U47C,≤ 0.5
12,C22U A40G C61U A70U,0.547
13,C24U G41C A42C,0.553
14,C30G A40G C49U,≤ 0.5
15,A15G A21C C24G A40U,≤ 0.5
16,C11U A14C,0.745
17,C31U C46A,1.01
18,A21G G23A C31U G63C U64A C66G,≤ 0.5
19,A21G A36G C60U,0.531
20,C22U C27U,0.713
21,C11A C29G C66U,0.525
22,C33G U53A C60U,0.637
23,C61U G63C,0.565
24,C5U G10A C66U,0.574

row,Variant,yeast fitness
1,G6A G56C,0.672
2,U3C U8C C27G C33A,≤ 0.5
3,C5G A21G G41A G67A,≤ 0.5
4,G17A G52A,0.549
5,A20C C29U C49G G63C C66G,≤ 0.5
6,A14U C46A,0.599
7,A37G U47G G52A,≤ 0.5
8,C11U C31U A65C,0.52
9,C24A U26G A43C C60U C62G G63A C66G A69G,≤ 0.5
10,G12C U32C A65G,0.569
11,U7G C11G C34U A40G G41A,≤ 0.5
12,C4A G12C U19C C24G A43U G67A,≤ 0.5
13,U3A C4A,0.681
14,C55A U59C,0.647
15,G17C U28C C55A C60A,≤ 0.5
16,C5U C11U C34A,0.558
17,C11U G18C A43C G52A,≤ 0.5
18,U28A A42G C66U G67C,≤ 0.5
19,U47A G63A,0.823
20,G10A C29U C49U G56A,0.633
21,U35G C55U,0.664
22,C31G G44C,0.931
23,G12C C34A G44A C46U G68A,≤ 0.5
24,G25C C33G C60A,≤ 0.5

row,Variant,yeast fitness
1,U7A U8G A36U A43U,≤ 0.5
2,A21G C31U,0.872
3,C5A C11G G25A C61A,≤ 0.5
4,G10A C29A C55G A65G,0.649
5,C4U C34G U35A A42U C60U,≤ 0.5
6,C62A A65C,0.766
7,A14C C24A U32G G41C,0.501
8,C5G A36C A42G,≤ 0.5
9,C5G C22G C55A A65U,0.63
10,C4G C22G G52C G68C,0.575
11,U2C C55A,0.7
12,C11U U13C C29U A37C C46A,≤ 0.5
13,U13G C22U C31A,0.552
14,C4A C29G A40U,≤ 0.5
15,G6A U16G A21G A40G A42U G67C,≤ 0.5
16,G12C C30U C33G U47G,≤ 0.5
17,U3C G58A C61U A70G,0.777
18,C34U A40G U47C,≤ 0.5
19,C11A C31U U53A A65U,≤ 0.5
20,U26G C29G A45C,≤ 0.5
21,U3A C11G G41C G58C,0.733
22,A20C C24G C33G,≤ 0.5
23,C29U G38C,0.545
24,G6A U54C,0.948

row,Variant,yeast fitness
1,U32A C34G C55G G68A A70C,≤ 0.5
2,U3A A21C G25U A43C C61A C62U,0.592
3,G9C C27G C29G A36C C61A,≤ 0.5
4,C29U C31A A40C G52A C61A,≤ 0.5
5,C4U C29A G52C C55A U59G,0.554
6,G6A G68A,0.896
7,C5U C61U A70G,0.609
8,C27U A40G G44A,0.513
9,C5G C31A C66G,≤ 0.5
10,C4G A14C G25C A45U,≤ 0.5
11,C5G C27G U32C C33U G56A A69U,≤ 0.5
12,C11U G18A G23C C34U U59A A70C,≤ 0.5
13,G17C G58C,0.528
14,A40U C61U,0.783
15,C22G C27U A43G,0.623
16,G6A C24U C61G C62U C66U A69U,≤ 0.5
17,C11A A15G C22U C29A A43U A45G A57U,≤ 0.5
18,U8A A43G A45C C49G,0.58
19,C4A C49U C55A C66U,0.545
20,U2C G12A A36U C62G,≤ 0.5
21,C4G C29G A36C A37U G38A A40C A45G G51A,≤ 0.5
22,C46A U53A,0.738
23,G10A C31A,0.637
24,U19C C60U C62U A69G,≤ 0.5

row,Variant,yeast fitness
1,A14C U28A U59G A65U,≤ 0.5
2,A21U A36U A65G,0.589
3,C11G C55G A57C C66U,≤ 0.5
4,U7G G67C,0.856
5,A37G C55U G63A,≤ 0.5
6,G25C C31A A65C,0.678
7,A20G C60G G68A,≤ 0.5
8,U2C G6C G25A A36C,≤ 0.5
9,C5U C49U C66A G67A,≤ 0.5
10,C5U G17A A40U A42C C49A,0.684
11,C29U G67C,0.848
12,C11U C29U U35C,≤ 0.5
13,G6A A42C,0.894
14,G6A A15C C22G A43C G50A,≤ 0.5
15,A15G A20U U26C C29G U32A,0.591
16,U8C C11A,0.698
17,A21U C33G A70U,≤ 0.5
18,C11G A15U,0.594
19,C22A U28G G67U,≤ 0.5
20,G18A C24G G38C,0.724
21,G6A G67C,0.963
22,A43U C60G C66U,0.534
23,G10A G25A C62U,≤ 0.5
24,C27G G38C,0.5

row,Variant,yeast fitness
1,A14U G41C U59A C61A C66U G68C,≤ 0.5
2,U16A G39C U54C C55U,≤ 0.5
3,U8C U26A,0.884
4,U19C C31A G50U C62G G63A,≤ 0.5
5,U3A C4U C5U,0.594
6,G38A C46A,0.993
7,C31A G38C G44A A65G,0.534
8,A37U G38C A65C,≤ 0.5
9,U3G G9C C33G C46U,≤ 0.5
10,U13A C31G C46G A69C,≤ 0.5
11,C4U C5G C34U U54A,≤ 0.5
12,C27A C34A,0.68
13,U7C C24G C31A,≤ 0.5
14,U2G C46G G52A,≤ 0.5
15,U2C C11A C22G G41A A43C G51C,≤ 0.5
16,C27U U28G A40C A69C,0.607
17,U7G C34G A43U,0.661
18,U7A G10A C55U C61G A65G G68A,≤ 0.5
19,U2A G25A A70U,0.695
20,A40U G52A C60U G63C,0.661
21,U8A A40C,0.774
22,C11U A14G C46A G51A,0.615
23,C11G C29G C55A U64C,≤ 0.5
24,C4A U13G U32G C55U G63C,≤ 0.5

row,Variant,yeast fitness
1,U26C C31U C49G,0.622
2,C5A G23C G50C,≤ 0.5
3,G17C C27U G67C,≤ 0.5
4,G12C A65G,0.783
5,C5G G48A C49U,0.933
6,C4A G10A G56C C60G C66U,≤ 0.5
7,C11A C27G U35A A43U U54C,0.556
8,A42C G50A U64A,≤ 0.5
9,U19C C29G,0.578
10,G9C C33U A40G U54G C62G,≤ 0.5
11,C5G C22A U26C C33G G63A,≤ 0.5
12,G12C C27U A69U,0.599
13,G6A A21G,0.965
14,U3C C11U C61G A65C,≤ 0.5
15,G6A U28G C60G,≤ 0.5
16,A43U G48A U64C,0.751
17,G10A U13A G67C,≤ 0.5
18,C46U C66G,0.949
19,U16C C24A,0.668
20,G6C U8C C34G A45G A65U,≤ 0.5
21,G23U A36C C46U G50C G67C,≤ 0.5
22,U2C G25A A42U C55G,≤ 0.5
23,U13G A20U A65C,0.594
